Source: ChEMBL document CHEMBL4330137, “Synthesis and antimicrobial activities of N6-hydroxyagelasine analogs and revision of the structure of ageloximes” (Bioorg Med Chem, 2019)
In brackets after ≈: the same amount, converted by molar mass. Activity calls are given as the source filed them. The rule behind the calls is not given here.

What was measured:
Trypanosoma cruzi = assay: Antitrypanosomal activity against beta-galactosidase expressing nifurtimox-sensitive Trypanosoma cruzi Tulahuen CL2 infected in human MRC5 SV2 cells assessed as reduction in parasite burden after 168 hrs by CPRG and Nonidet based spectrophotometric analysis; format: functional, organism-based; conditions: Tulahuen CL2, MRC-5 SV2, 168 h
Method in brief: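 MRC-5 cells (4·10³/well) plus 4·10⁴ parasites per well with compound at 64–0.25 µM, 37 °C, 5% CO2 for 7 days. CPRG/Nonidet in PBS added; absorbance at 540 nm after 4 h. Percent burden reduction versus untreated-infected and uninfected controls; IC50 calculated.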

[1] = Cytotoxicity against human MRC5 SV2 cells after 3 days by resazurin dye based fluorescence assay; format: cell-based; conditions: MRC-5 SV2, 72 h
Method in brief: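 MRC-5SV2 fibroblasts in MEM with L-glutamine, NaHCO3, 5% inactivated FCS; 5 × 10³ inoculum with compound at 64–0.25 µM (4-fold steps, DMSO <1%), 37 °C, 5% CO2, 3 days. Resazurin added, fluorescence after 4 h (ex 550/em 590 nm). Viability relative to untreated and medium controls; IC50 calculated.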

[2] = system: Staphylococcus epidermidis; assay: Antibiofilm activity against Staphylococcus epidermidis ATCC 35984 up to 1000 uM by safranin staining based assay; format: functional, organism-based
Escherichia coli [3] = assay: Antibiofilm activity against Escherichia coli clinical isolates at 1 mM by safranin staining based assay relative to control; format: functional
Pseudomonas aeruginosa [4] = assay: Antibiofilm activity against Pseudomonas aeruginosa CUCG 56489 up to 1000 uM by safranin staining based assay; format: functional, organism-based
Trypanosoma brucei = assay: Antitrypanosomal activity against suramin-sensitive Trypanosoma brucei Squib 427 assessed as parasite growth inhibition after 72 hrs by resazurin assay; format: functional, organism-based; conditions: Squib 427, 72 h
Method in brief: (§1)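 Bloodstream parasites in HMI-9 with 10% inactivated FCS; 1.5 × 10³ (T. brucei) or 4 × 10³ (T. rhodesiense) per well, compound 64–0.25 µM, 37 °C, 5% CO2, 3 days. Resazurin (50 µg/mL) added; fluorescence read after 24 h (T. brucei) or 6 h (T. rhodesiense), ex 550/em 590 nm. IC50 from % growth inhibition.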

[5] = system: Mycobacterium tuberculosis; assay: Antitubercular activity against Mycobacterium tuberculosis H37Rv by MABA; format: functional
Leishmania infantum = assay: Antileishmanial activity against amastigote stage of Leishmania infantum MHOM/MA(BE)/67 infected in mouse primary peritoneal macrophages assessed as decrease in parasite burden after 5 days by Giemsa staining-based microscopic method; format: functional, organism-based; conditions: MHOM/MA(BE)/67, 120 h
Method in brief: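 Amastigotes purified from infected hamster spleen; starch-stimulated mouse peritoneal macrophages (3·10⁴/well) infected with 4.5·10⁵ parasites in supplemented RPMI-1640. Compound (64–0.25 µM) added 2 h post-infection; 5 days, 37 °C, 5% CO2. Amastigotes per macrophage counted microscopically after 10% Giemsa staining; % burden reduction versus controls, IC50 calculated.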

[6] = system: Mycobacterium tuberculosis; assay: Antitubercular activity against Mycobacterium tuberculosis H37Rv by LORA; format: functional
Escherichia coli [7] = assay: Antibacterial activity against Escherichia coli ATCC 8739 after 17 hrs by resazurin dye based fluorimetric assay; format: functional, organism-based; conditions: ATCC 8739, ATCC 8739, 17 h
Method in brief: (§2)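 Bacteria grown in Mueller Hinton broth; 5 × 10³ CFU/mL inoculum with compound at 64, 16, 4, 1 and 0.25 µM (DMSO final <1%), 37 °C for 17 h. Resazurin added, fluorescence read after 0.5 h (ex 550/em 590 nm). Growth normalised to untreated (100%) and medium-only (0%) wells; IC50 calculated.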

[8] = system: Trypanosoma brucei rhodesiense; assay: Antitrypanosomal activity against Trypanosoma brucei rhodesiense STIB 900 assessed as parasite growth inhibition after 72 hrs by resazurin assay; format: functional, organism-based; conditions: STIB 900, 72 h; method in brief: as §1
Staphylococcus aureus = assay: Antibacterial activity against Staphylococcus aureus ATCC 6538 after 17 hrs by resazurin dye based fluorimetric assay; format: functional, organism-based; conditions: ATCC 6538, 17 h; method in brief: as §2
Candida albicans = assay: Antifungal activity against azole-resistant Candida albicans after 24 hrs by resazurin dye based fluorimetric assay; format: functional, organism-based
Method in brief: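 Inoculum 5 × 10³ CFU/mL in RPMI-1640 with Mops buffer and glucose. Tested at 64, 16, 4, 1 and 0.25 µM from DMSO stocks, final DMSO <1%. Incubated 24 h at 37 °C, then resazurin added and fluorescence read after 0.5 h (ex 550/em 590 nm). Growth normalized to untreated (100%) and medium-only (0%) wells; IC50 calculated. Flucytosine positive control.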

[9] = system: Staphylococcus epidermidis; assay: Antibiofilm activity against Staphylococcus epidermidis ATCC 35984 at 125 uM by safranin staining based assay relative to control; format: functional
Pseudomonas aeruginosa [10] = assay: Antibiofilm activity against Pseudomonas aeruginosa CUCG 56489 at 250 uM by safranin staining based assay relative to control; format: functional
[11] = system: Staphylococcus epidermidis; assay: Growth inhibition of Staphylococcus epidermidis ATCC 35984; format: functional, organism-based
Escherichia coli [12] = assay: Growth inhibition of Escherichia coli clinical isolates at 500 uM; format: functional; conditions: read-out: GI
Escherichia coli [13] = assay: Antibiofilm activity against Escherichia coli clinical isolates at 500 uM by safranin staining based assay relative to control; format: functional

| SMILES | IC50 (Trypanosoma cruzi) [nM] | IC50 [1] [nM] | IC50 (Trypanosoma brucei) [nM] | MIC [5] [µg/mL] | IC50 (Leishmania infantum) [nM] | MIC [6] [µg/mL] | IC50 (Escherichia coli [7]) [nM] | IC50 [8] [nM] | IC50 (Staphylococcus aureus) [nM] | IC50 (Candida albicans) [nM] | also measured |
| --- | --- | --- | --- | --- | --- | --- | --- | --- | --- | --- | --- |
| O=C(Cn1ccnc1[N+](=O)[O-])NCc1ccccc1 [BENZNIDAZOLE] | 2690 | – | – | – | – | – | – | – | – | – | – |
| CC(C)=CCC/C(C)=C/C[n+]1cn(C)c2nc[nH]/c(=N\O)c21.[Br-] | 11500 | > 64000 | 28000 | > 50 | 20300 | > 50 | > 64000 | 8060 | > 64000 | > 64000 | Activity [2]: inactive; Activity (Escherichia coli [3]): 50%; Activity (Pseudomonas aeruginosa [4]): inactive |
| C[C@H]1c2cccc(O)c2C(=O)C2=C(O)[C@]3(O)C(=O)C(C(N)=O)=C(O)[C@@H](N(C)C)[C@@H]3[C@@H](O)[C@@H]21 [DOXYCYCLINE] | – | – | – | – | – | – | 580 | – | 30 | – | – |
| Nc1nc(=O)[nH]cc1F [FLUCYTOSINE] | – | – | – | – | – | – | – | – | – | 410 | – |
| CC/C(=C(\c1ccccc1)c1ccc(OCCN(C)C)cc1)c1ccccc1 [TAMOXIFEN] | – | 11200 | – | – | – | – | – | – | – | – | – |
| Cc1ccc(C(=O)Nc2ccc(S(=O)(=O)O)c3cc(S(=O)(=O)O)cc(S(=O)(=O)O)c23)cc1NC(=O)c1cccc(NC(=O)Nc2cccc(C(=O)Nc3cc(C(=O)Nc4ccc(S(=O)(=O)O)c5cc(S(=O)(=O)O)cc(S(=O)(=O)O)c45)ccc3C)c2)c1 [SURAMIN] | – | – | 20 | – | – | – | – | 30 | – | – | – |
| CC(C)=CCC/C(C)=C/CC/C(C)=C/CC/C(C)=C/C[n+]1cn(C)c2nc[nH]/c(=N\O)c21.[Br-] | 540 | 1900 | 2010 | 11.3 | 2160 | 15.3 | > 64000 | 500 | 1890 | 2000 | Activity [9]: 90%; Activity (Pseudomonas aeruginosa [10]): 40 - 50%; IC50 [11]: 125000 nM; inhibition of growth at 500 µM (Escherichia coli [12]): 20%; Activity (Escherichia coli [13]): 70% |
| NNC(=O)c1ccncc1 [ISONIAZID] | – | – | – | 0.48 (≈ 3.5 µM) | – | > 128 | – | – | – | – | – |
| CCCCCCCCCCCCCCCCOP(=O)([O-])OCC[N+](C)(C)C [MILTEFOSINE] | – | – | – | – | 11800 | – | – | – | – | – | – |
